The results in this text go back to PubChem BioAssay.

The structures appear in SMILES notation. Active and inactive are the calls of the source.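 The calls were made as follows, unless noted: active = a full or partial loss of lipid-probe fluorescence in the fish gall bladder, intestine or both, judged by eye; inactive = no fluorescence loss, or compound toxic to the fish.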

Test [1] in a line: inhibitors of TNFa-induced NFkB p65 translocation, primary screen, imaging, HUVEC, MLSMR starter and 10KST1 sets (AID 438;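 active = inhibition above 20% together with a positive visual image hit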;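 also: compound added about 3h40 before a 20 min TNFalpha stimulation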;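 as to inhibition: signal is the nuclear over cytoplasmic p65 intensity ratio per well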). The following applies: HUVEC TNFa-induced p65 nuclear translocation; cell count: measured here: nuclei count (cytotoxicity indicator), at 2.08 µM; inhibition: at 2 µM, stronger effect = higher value, 0% TNFa-plus-vehicle, 100% no-TNFa wells.
The nature of test [2]: inhibitors of mutant huntingtin aggregation, primary screen, imaging, exon1htt(103Q)mCFP cells, high-content imaging (AID 483;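 active = visual image review flags a hit and inhibition of aggregation exceeds 20%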;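 also: compound exposure lasted 3 days before fixation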;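 as to nuclei count: percent of the per-plate median nuclei count of sample wells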). Particulars: exon1htt(103Q)mCFP cell line, aggregate imaging, at 2 µM; inhibition of aggregation: stronger effect = higher value; nuclei count: measured here: cell count, toxicity.
A short description of test [3]: inhibitors of E-selectin induction by TNFa, primary screen, imaging, HUVEC, immunofluorescence, MLSMR starter and 10KST1 sets (AID 487;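 active = visually confirmed hit in the image check and inhibition above 20%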;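 as to inhibition: signal is fraction of cell area covered by stained E-selectin grains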;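 as to nuclei count: 100% = median nuclei count of all wells on the same plate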). The following applies: HUVEC TNFalpha-induced E-selectin immunofluorescence imaging, at 2 µM; inhibition: stronger effect = higher value; nuclei count: measured here: cell number, toxicity.
Test [4] has as its target Voltage-gated potassium channel subunit beta-2 (Rattus norvegicus) (UniProt P62483). As to the kind of experiment: KvBeta enzyme negative modulators, primary screen, biochemical, NADPH fluorescence (AID 622;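 active = fluorescence slope higher than the sample average by over 3 SD, cut at about -0.22 in these data, passing the limit was not always enough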;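 also: slope of raw intensity against log time taken from 70 to 1610 s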). Particulars: recombinant KvBeta, 4-cyanobenzaldehyde reduction, at 10 µM, stronger effect = higher value.
The target is the same in test [5]. As to the kind of experiment: KvBeta positive modulators, primary screen, biochemical, NADPH fluorescence (AID 623;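 active = NADPH fluorescence slope more negative than the mean of all samples by about 3 SD, 99.7% confidence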;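 also: fluorescence intensity change per second fitted from 20 to 320 s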). The following applies: Recombinant KvBeta, NADPH fluorescence decrease slope, 10 min; at 10 µM; stronger effect = lower value.
Test [6] has as its target Alpha-2C adrenergic receptor (Homo sapiens) (UniProt P18825). The test is described as follows: modulators of alpha2C/GIRK thallium flux, primary screen, cell-based, HEK293 alpha2C/GIRK1/2 (AID 624;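 active = fluorescence slope after compound addition differing from the mean of all screened samples at 99.7% confidence, in either direction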;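 also: slope of fluorescence ratio to pre-addition baseline per second over 15 to 24 s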). The following applies: thallium flux BTC fluorescence, at 10 µM, actives lie on both sides.
A short description of test [7]: inhibitors of larval lipid processing in zebrafish, primary screen, whole organism, PED6 fluorescence, gall bladder and intestine (AID 686).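 Also: larvae 5 to 7 days old with five fish per well; signal comes from phospholipase A2 cleavage of quenched PED6 carried via bile; overnight exposure to compound and PED6 before scoring.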 Particulars: Zebrafish larvae PED6 lipid processing, fluorescence scoring; screened at 20 µM (by protocol). An outline of the steps: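 Test system – live zebrafish larvae aged 5-7 days, whole organism · Buffer or medium – E3 fish medium · Reagent – quenched phospholipase substrate PED6, 100 nM final, ingested by larvae · Doses – 20 µM single dose · Incubation – overnight compound and PED6 incubation · Technique – visual fluorescence microscopy scoring of gall bladder, gut · Read-out basis – visual per-well fluorescence inhibition score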

Test [8] can be described thus: inhibitors of Sendai virus-induced IRF3 signaling, primary screen, TLR/RLR signaling modifier project, cell-based, Sendai virus stimulus, luciferase, 10K MLSCN set (AID 602276;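 active = inhibition at or above 50% at 10 µM; inactive = inhibition below 50%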;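 also: firefly luciferase from ISG56 promoter only with Renilla not read in this screen; 0% = Sendai virus plus DMSO and 100% = medium plus DMSO without virus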). The following applies: HEK293 RL24 IRF3 luciferase reporter, at 10 µM, stronger effect = higher value. On the technique in general: Reporter assays use an easily measured gene product as a stand-in for the process of interest.

The nature of test [9]: inhibitors of poly I:C-induced TLR3 signaling, primary screen, cell-based, poly I:C stimulus, luciferase, 10K MLSCN set (AID 602277;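 active = inhibition of the reporter signal at or above 50%; inactive = inhibition below 50%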). The following applies: HEK293-TLR3 RL24 IRF3 luciferase reporter, at 10 µM, stronger effect = higher value.

Voltage-gated potassium channel subunit beta-2 (Rattus norvegicus), sequence (P62483 whole entry, looked up): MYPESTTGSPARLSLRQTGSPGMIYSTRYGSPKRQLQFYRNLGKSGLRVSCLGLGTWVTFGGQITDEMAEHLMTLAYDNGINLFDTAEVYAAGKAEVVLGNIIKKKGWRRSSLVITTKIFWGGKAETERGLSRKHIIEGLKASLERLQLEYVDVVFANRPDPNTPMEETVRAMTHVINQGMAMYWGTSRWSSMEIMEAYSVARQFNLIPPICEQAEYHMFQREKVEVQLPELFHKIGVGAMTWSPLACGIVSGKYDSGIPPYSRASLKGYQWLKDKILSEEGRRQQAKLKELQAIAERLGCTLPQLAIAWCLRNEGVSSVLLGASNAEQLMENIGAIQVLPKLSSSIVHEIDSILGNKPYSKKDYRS
Alpha-2C adrenergic receptor (Homo sapiens), sequence (P18825 whole entry, looked up): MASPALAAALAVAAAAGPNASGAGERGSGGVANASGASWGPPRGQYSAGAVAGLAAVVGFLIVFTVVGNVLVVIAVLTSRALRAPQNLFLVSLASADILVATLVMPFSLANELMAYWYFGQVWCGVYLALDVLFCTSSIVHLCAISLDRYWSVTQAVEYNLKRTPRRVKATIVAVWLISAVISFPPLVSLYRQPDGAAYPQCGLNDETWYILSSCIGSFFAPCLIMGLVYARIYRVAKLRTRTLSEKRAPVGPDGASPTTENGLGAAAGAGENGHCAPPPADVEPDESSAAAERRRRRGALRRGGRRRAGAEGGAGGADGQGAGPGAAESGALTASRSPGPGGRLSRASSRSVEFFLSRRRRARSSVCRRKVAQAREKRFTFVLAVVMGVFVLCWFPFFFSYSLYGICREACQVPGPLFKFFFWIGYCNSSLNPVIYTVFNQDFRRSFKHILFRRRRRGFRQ

One may read the inhibition as the drop in the measured response relative to a control, in per cent. As to `CNC(=O)CSc1nc2c(c(=O)n(C)c(=O)n2C)n1Cc1ccc(C)cc1`, the cell count in [1] amounted to 346. The inhibition in test [1] is 4% (inactive); in test [3] it was -12.3% (inactive); in test [8], 6.2% (inactive); in test [9], 24.5% (inactive). Moreover, the inhibition of aggregation in [2] is 15.9% (inactive). In addition, the nuclei count in test [2] was 80.4%; in test [3] it was 88.8%. The fluorescence slope in test [4] is -0.37 (inactive). Moreover, in test [5], the NADPH fluorescence slope is -5.6e-05 (inactive). Also, the slope in [6] is 0.00619 (inactive). In test [7], the molecule was called inactive.

On to `c1ccc2c(SCc3cn4cccnc4n3)ncnc2c1`, for which the cell count in [1] amounted to 553. In addition, the inhibition in [1] was -14.3% (inactive); in [3], 6.3% (inactive); in test [8], 3.66% (inactive); in [9], -0.28% (inactive). For the same molecule, the inhibition of aggregation in [2] is 0.5% (inactive). For the same molecule, the figures for the nuclei count in test [2] and in test [3] were 109% and 93.9%, respectively. Moreover, the fluorescence slope in test [4] is -0.341 (inactive). Further, the NADPH fluorescence slope in test [5] is -5.7e-05 (inactive). The slope in [6] was 0.00553 (inactive). In test [7], the molecule was classed as inactive.

Consider `Cn1c(-c2ccccc2)cnc1SCc1nc2ccccc2c(=O)[nH]1`, for which the cell count in [1] stood at 428. The inhibition in test [1] was 0.8% (inactive); in test [3] it was -80.8% (inactive); in [8] it was 11.1% (inactive); in [9] it was -54% (inactive). Besides, in [2], the inhibition of aggregation is -3.4% (inactive). In addition, the nuclei count was determined as 119% in [2] and 109% in test [3]. In addition, the fluorescence slope in [4] is -0.379 (inactive). In addition, the NADPH fluorescence slope in test [5] was -6.5e-05 (inactive). In test [6], the slope was 0.00544 (inactive). Further, in [7], the molecule was called inactive.

Regarding `COc1cc(-c2nc(S(=O)(=O)c3ccc(C)cc3)c(N(C)C)o2)cc(OC)c1OC`, in test [1], the cell count worked out at 432. Also, the inhibition in test [1] was -6.3% (inactive); in test [3] it was -57% (inactive); in [8] it was -11.7% (inactive); in [9], -7.3% (inactive). In [2], the inhibition of aggregation was -5.1% (inactive). For the same molecule, the nuclei count in test [2] was 105%; in test [3], 108%. Also, the fluorescence slope in test [4] was -0.386 (inactive). Further, the NADPH fluorescence slope in [5] was -9.2e-05 (inactive). Also, the slope in [6] is 0.00686 (inactive). The molecule was classed as inactive in test [7].

In the case of `c1cncc(C2Nc3ccccc3-c3nc4ccccc4n32)c1` (stereo unspecified), the cell count in test [1] stood at 428. Further, the inhibition in test [1] was 21.8% (active); in [3], -151% (inactive); in test [8], -7% (inactive); in [9], -38.6% (inactive). Moreover, in [2], the inhibition of aggregation is 2.7% (inactive). For the same molecule, the nuclei count in test [2] is 93.3%; in [3] it was 116%. Besides, in test [4], the fluorescence slope is -0.37 (inactive). For the same molecule, in test [5], the NADPH fluorescence slope was -5.6e-05 (inactive). In addition, the slope in [6] is 0.00507 (inactive). Further, in test [7], the call was inactive.

Consider `CSc1ccc(-c2cc(=O)c3ccccc3o2)cc1`, for which, in test [1], the cell count stood at 620. In addition, the inhibition in [1] was -10.5% (inactive); in [3] it was -108% (inactive); in [8], -21% (inactive); in [9], -41.6% (inactive). Further, in test [2], the inhibition of aggregation is -54.9% (inactive). The nuclei count amounted to 8.7% in test [2] and 139% in [3]. Also, the fluorescence slope in test [4] was -0.00698 (active). Also, in [5], the NADPH fluorescence slope is 1.2e-05 (inactive). In addition, in test [6], the slope is 0.00442 (inactive). Besides, the molecule was called inactive in [7].

Take `COc1ccccc1CC(=O)NCC1CCCO1` (stereo unspecified): in test [1], the cell count is 346. Besides, the inhibition in [1] was -15.9% (inactive); in test [3], -2.8% (inactive); in [8] it was 11.5% (inactive); in test [9], 17.7% (inactive). Also, the inhibition of aggregation in test [2] is 8.9% (inactive). The values for the nuclei count in test [2] and in [3] were 107% and 130%, respectively. Further, the fluorescence slope in test [4] was -0.329 (inactive). The NADPH fluorescence slope in test [5] was -4.4e-05 (inactive). In test [6], the slope is 0.00554 (inactive). Besides, in test [7], the molecule was called inactive.

`CCCCN1CN(S(=O)(=O)c2cccs2)c2nc3ccccc3nc21`: the cell count in [1] stood at 253. In addition, the inhibition in test [1] is -13% (inactive); in test [3], 0.2% (inactive); in test [8], -4.14% (inactive); in test [9], -4.36% (inactive). Also, in test [2], the inhibition of aggregation is 0.5% (inactive). Moreover, the values for the nuclei count in [2] and in [3] were 83.1% and 91.6%, respectively. In addition, the fluorescence slope in test [4] is -0.393 (inactive). Also, the NADPH fluorescence slope in test [5] was -5.6e-05 (inactive). Also, in test [6], the slope was 0.00634 (inactive). Moreover, the molecule was classed as inactive in test [7].

For `COc1ccc(S(=O)(=O)N2CCN(S(=O)(=O)c3ccc4c(c3)OCCO4)CC2)cc1C`, the cell count in test [1] worked out at 377. The inhibition in [1] is 4% (inactive); in test [3] it was 15.9% (inactive); in [8], 16.8% (inactive); in [9], 26.6% (inactive). The inhibition of aggregation in [2] was -8.3% (inactive). The nuclei count amounted to 114% in test [2] and 85% in test [3]. For the same molecule, in test [4], the fluorescence slope was -0.223 (inactive). In test [5], the NADPH fluorescence slope is -5.5e-05 (inactive). Also, the slope in test [6] was 0.00641 (inactive). Besides, the molecule was called inactive in test [7].

Turning to `Cc1c(Cl)cccc1NC(=O)CCN1CCCCCC1`, the cell count in test [1] was 221. The inhibition was 14.6% (inactive) in test [1], -108% (inactive) in [3], 13.4% (inactive) in [8] and 20.3% (inactive) in test [9]. The inhibition of aggregation in [2] is -8.7% (inactive). Further, the nuclei count in test [2] was 90.4%; in test [3], 143%. In addition, in [4], the fluorescence slope is -0.414 (inactive). Besides, the NADPH fluorescence slope in test [5] is -3.3e-05 (inactive). Also, the slope in test [6] was 0.00752 (inactive). In addition, the outcome in test [7] was inactive.

In the case of `COC(=O)c1c(NC(=O)CCc2ccc(C)o2)sc(C)c1C`, in test [1], the cell count is 568. The inhibition was 6.6% (inactive) in test [1], -69.4% (inactive) in test [3], 15.7% (inactive) in test [8] and 31.1% (inactive) in test [9]. In [2], the inhibition of aggregation was 7.9% (inactive). Also, the nuclei count came out at 79.4% in test [2] and 91% in [3]. Besides, in test [4], the fluorescence slope was -0.294 (inactive). Moreover, the NADPH fluorescence slope in test [5] is -1.6e-05 (inactive). Besides, the slope in test [6] was 0.00498 (inactive). Also, in test [7], the outcome was inactive.

In the case of `Cc1cn(C2CC3OCC3O2)c(=O)[nH]c1=O` (stereo unspecified), the cell count in test [1] came to 381. The inhibition in test [1] is 2.5% (inactive); in test [3], 30.5% (inactive); in test [8] it was -0.457% (inactive); in test [9], 5.51% (inactive). Besides, the inhibition of aggregation in test [2] was 0.6% (inactive). Moreover, the nuclei count is 98.5% in [2] and 98.4% in test [3]. Besides, in [4], the fluorescence slope is -0.399 (inactive). For the same molecule, in test [5], the NADPH fluorescence slope was 1.2e-05 (inactive). Moreover, in [6], the slope is 0.00591 (inactive). Also, the outcome in test [7] was inactive.

With `CCc1nnc(NC(=O)CSc2nnc(-c3ccccc3OC)n2-c2ccccc2)s1`, the cell count in [1] came to 276. Further, the inhibition in test [1] is -6.9% (inactive); in test [3], -163% (inactive); in test [8], 11.4% (inactive); in test [9], 8.06% (inactive). The inhibition of aggregation in test [2] is 14.1% (inactive). The nuclei count in test [2] worked out at 146%; in [3] it was 128%. Also, the fluorescence slope in test [4] was -0.396 (inactive). In addition, in test [5], the NADPH fluorescence slope was -7.8e-05 (inactive). The slope in test [6] was 0.00574 (inactive). Further, the call in test [7] was inactive.
